The values below come from ChEMBL document CHEMBL3751702, “Comprehensive Analysis of Structure-Activity Relationships of α-Ketoheterocycles as sn-1-Diacylglycerol Lipase α Inhibitors” (J Med Chem, 2015).

Each structure is given as a SMILES string.

The test deals with T1, Diacylglycerol lipase-alpha (Homo sapiens, UniProt Q9Y4D2).
T1 sequence (Q9Y4D2 whole entry): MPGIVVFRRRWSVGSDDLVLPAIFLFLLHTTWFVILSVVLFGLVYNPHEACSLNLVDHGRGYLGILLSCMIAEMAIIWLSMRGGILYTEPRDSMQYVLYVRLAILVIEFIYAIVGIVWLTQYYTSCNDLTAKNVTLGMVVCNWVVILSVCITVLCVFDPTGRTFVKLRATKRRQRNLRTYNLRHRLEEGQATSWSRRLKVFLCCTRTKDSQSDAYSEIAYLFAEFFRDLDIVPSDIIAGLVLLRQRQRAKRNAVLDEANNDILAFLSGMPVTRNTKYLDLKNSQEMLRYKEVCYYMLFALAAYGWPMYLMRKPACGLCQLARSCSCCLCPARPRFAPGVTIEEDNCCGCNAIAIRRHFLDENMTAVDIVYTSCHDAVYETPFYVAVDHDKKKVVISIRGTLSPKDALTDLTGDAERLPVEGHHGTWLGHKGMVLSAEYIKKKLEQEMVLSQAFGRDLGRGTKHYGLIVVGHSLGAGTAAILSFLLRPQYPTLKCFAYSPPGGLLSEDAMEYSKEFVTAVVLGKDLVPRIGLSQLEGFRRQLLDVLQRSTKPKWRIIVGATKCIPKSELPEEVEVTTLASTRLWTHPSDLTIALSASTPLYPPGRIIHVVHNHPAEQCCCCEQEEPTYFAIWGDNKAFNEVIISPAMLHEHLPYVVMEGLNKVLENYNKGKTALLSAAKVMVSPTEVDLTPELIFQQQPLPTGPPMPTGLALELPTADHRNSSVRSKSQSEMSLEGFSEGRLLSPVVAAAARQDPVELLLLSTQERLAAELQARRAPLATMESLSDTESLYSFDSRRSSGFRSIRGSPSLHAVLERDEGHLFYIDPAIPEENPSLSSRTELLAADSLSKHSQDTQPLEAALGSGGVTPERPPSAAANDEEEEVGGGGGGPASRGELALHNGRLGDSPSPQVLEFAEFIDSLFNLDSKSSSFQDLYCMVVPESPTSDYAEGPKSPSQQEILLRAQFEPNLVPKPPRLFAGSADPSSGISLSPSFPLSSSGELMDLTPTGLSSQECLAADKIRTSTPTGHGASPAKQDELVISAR
Description: Inhibition of full-length human DAGLalpha expressed in HEK293T cell membranes using para-nitrophenylbutyrate by colorimetric assay. The format is cell-based, HEK-293T. In a few lines:
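Membranes from HEK293T cells transiently transfected with full-length human DAGL-α (pcDNA3.1; PEI transfection, harvested at 72 h), diluted to 0.05 μg/μL final protein in 50 mM HEPES pH 7.2. Screen at 10 μM in duplicate; dose response by 10-fold serial dilution.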

In turn, `O=C(CCCCCc1ccccc1)c1nc2ccccc2o1` showed an IC50 of 3.63 µM. In the case of `CCCCC/C=C\C/C=C\C/C=C\C/C=C\CCCC(=O)c1nc2ncccc2o1`, the IC50 is 2.4 µM.

Compound `O=C(CCCCCc1ccccc1)c1nc2ncccc2s1` gave a 50% inhibitory concentration (IC50) of over 10 µM. For the compound `O=C(CCCCCc1ccccc1)c1nc2cccc(F)c2o1`, the IC50 is over 10 µM. The figure for `O=C(CCCCCc1ccccc1)c1nc2cc(F)ccc2o1` is 1.41 µM. As for `O=C(CCCCCc1ccccc1)c1nc2cccnc2o1`, the figure is 1.7 µM. The figure for `O=C(CCCCCCc1ccccc1)c1nnc(-c2ccccc2)s1` is over 10 µM; for `O=C(CCCCCc1ccccc1)c1nc2ccccc2[nH]1` it is 12 µM; for `O=C(CCCCCc1ccccc1)c1nc2cnccc2o1` it is 0.204 µM. Take `O=C(CCCCCc1ccccc1)c1nc2ccc(F)cc2o1`: the IC50 is 0.708 µM. The figure for `O=C(CCCCCc1ccccc1)c1nc2ncccc2[nH]1` is 1.23 µM; for `O=C(CCCCCc1ccccc1)c1nc2cc([N+](=O)[O-])ccc2o1` it is 0.891 µM. The figure for `O=C(CCCCCc1ccccc1)c1nc2ccc([N+](=O)[O-])cc2o1` is 0.0871 µM; for `CCCCCCCC/C=C\CCCCCCCC(=O)c1nc2ccccc2[nH]1` it is 0.195 µM. As for `O=C(CCCCCc1ccccc1)c1nc2c(F)cccc2o1`, the figure is 0.117 µM.

For `O=C(CCCCCc1ccccc1)c1nc2ccc(Br)cc2o1`, the IC50 was 5.89 µM.

`O=C(CCCCCc1ccccc1)c1nc2ccccc2s1` had an IC50 of over 10 µM. The figure for `O=C(CCCCCc1ccccc1)c1nc2cccc(Br)c2o1` is over 10 µM; for `O=C(CCCCCCc1ccccc1)c1nnc(-c2cccs2)s1` it is over 10 µM.

Turning to `COC(=O)c1nnc(C(=O)CCCCCCc2ccccc2)s1`, the IC50 is over 10 µM. `O=C(CCCCCCc1ccccc1)c1ncc(-c2ccccn2)s1` showed an IC50 of over 10 µM. The figure for `O=C(CCCCCCc1ccccc1)c1ncc(-c2ccco2)s1` is over 10 µM.

`O=C(CCCCCCc1ccccc1)c1nncs1` showed an IC50 of over 10 µM. The figure for `O=C(CCCCCCc1ccccc1)c1nnc(-c2ccccn2)s1` is over 10 µM.

Regarding `O=C(CCCCCCc1ccccc1)c1nnc[nH]1`, the half-maximal inhibitory concentration (IC50) is over 10 µM. As for `O=C(CCCCCCc1ccccc1)c1ncc(-c2cccs2)s1`, the figure is over 10 µM; as for `O=C(CCCCCCc1ccccc1)c1nnc(-c2ccco2)s1`, over 10 µM.

What is called IC50 is the concentration that inhibits the measured activity by half. Lower therefore signals inhibition by little substance.
